Reference: ChEMBL document CHEMBL1154352, “Toll-like receptor 7 selective synthetic oligoribonucleotide agonists: synthesis and structure-activity relationship studies” (J Med Chem, 2009)
The source made the active and inactive calls. No cut-off for these calls is given here.

Assays:
PBMC [1] = test: Immunomodulatory activity in human PBMC assessed as induction of IFNalpha after 24 hrs; assay type: functional, cell-based
Procedure, shortened: (§1)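 Human PBMCs plated at 5 × 10^6 cells/mL; compounds dissolved in PBS added at various concentrations, 37 °C for 24 h. Supernatant cytokines/chemokines quantified with human Luminex multiplex kit.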

PBMC [2] = test: Immunomodulatory activity in human PBMC assessed as induction of IP10 after 24 hrs; assay type: functional, cell-based; procedure, shortened: as §1
PBMC [3] = test: Immunomodulatory activity in human PBMC assessed as induction of IL12 after 24 hrs; assay type: functional, cell-based; procedure, shortened: as §1
PBMC [4] = test: Immunomodulatory activity in human PBMC assessed as induction of TNFalpha after 24 hrs; assay type: functional, cell-based; procedure, shortened: as §1
PBMC [5] = test: Immunomodulatory activity in human PBMC assessed as induction of IL6 after 24 hrs; assay type: functional, cell-based; procedure, shortened: as §1
PBMC [6] = test: Immunomodulatory activity in human PBMC assessed as induction of IL1-beta after 24 hrs; assay type: functional, cell-based; procedure, shortened: as §1
PBMC [7] = test: Immunomodulatory activity in human PBMC assessed as induction of MIP1alpha after 24 hrs; assay type: functional, cell-based; procedure, shortened: as §1
PBMC [8] = test: Immunomodulatory activity in human PBMC assessed as induction of IL10 after 24 hrs; assay type: functional, cell-based; procedure, shortened: as §1
PBMC [9] = test: Immunomodulatory activity in human PBMC assessed as induction of MCP1 after 24 hrs; assay type: functional, cell-based; procedure, shortened: as §1
PBMC [10] = test: Immunomodulatory activity in human PBMC assessed as induction of MIP1beta after 24 hrs; assay type: functional, cell-based; procedure, shortened: as §1
PBMC [11] = test: Immunomodulatory activity in human PBMC assessed as induction of TNFalpha at 50 ug/ml after 24 hrs; assay type: functional, cell-based; procedure, shortened: as §1
PBMC [12] = test: Immunomodulatory activity in human PBMC assessed as induction of IFNalpha at 50 ug/ml after 24 hrs; assay type: functional, cell-based; procedure, shortened: as §1
PBMC [13] = test: Immunomodulatory activity in human PBMC assessed as induction of MIP1alpha at 50 ug/ml after 24 hrs; assay type: functional, cell-based; procedure, shortened: as §1
PBMC [14] = test: Immunomodulatory activity in human PBMC assessed as induction of MIP1beta at 50 ug/ml after 24 hrs; assay type: functional, cell-based; procedure, shortened: as §1
PBMC [15] = test: Immunomodulatory activity in human PBMC assessed as induction of IP10 at 50 ug/ml after 24 hrs; assay type: functional, cell-based; procedure, shortened: as §1
Homo sapiens [16] = organism: Homo sapiens; test: Immunostimulatory activity in human mDC assessed as induction of IFNalpha at 100 ug/ml after 24 hrs; assay type: functional
Procedure, shortened: (§2)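 Human mDCs isolated from PBMCs by CD19+ B-cell depletion then BDCA1 positive selection; plated at 1 × 10^6 cells/mL, compounds in PBS, 37 °C for 24 h; supernatant cytokines by human Luminex multiplex. Representative of four independent experiments.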

Homo sapiens [17] = organism: Homo sapiens; test: Immunostimulatory activity in human mDC assessed as induction of IP10 at 100 ug/ml after 24 hrs; assay type: functional; procedure, shortened: as §2
Homo sapiens [18] = organism: Homo sapiens; test: Immunostimulatory activity in human mDC assessed as induction of IL12 at 100 ug/ml after 24 hrs; assay type: functional; procedure, shortened: as §2
Homo sapiens [19] = organism: Homo sapiens; test: Immunostimulatory activity in human mDC assessed as induction of TNFalpha at 100 ug/ml after 24 hrs; assay type: functional; procedure, shortened: as §2
Mus musculus = test: Immunomodulatory activity in C57BL/6 mouse assessed as induction of IL12 release at 25 mg/kg, sc after 2 hrs by ELISA; assay type: functional, organism-based; set-up: dose 25 mg/kg
Procedure, shortened: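 Female C57BL/6 wild-type mice, 5–8 weeks old, n=3; compounds given subcutaneously at 10 or 25 mg/kg. Retro-orbital blood at 2 h; serum cytokines by mouse Luminex multiplex or IL-12 ELISA.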

SMILES: Nc1ccn([C@@H]2O[C@H](COP(=O)(S)O[C@H]3[C@@H](O)[C@H](n4cnc5c(N)ncnc54)O[C@@H]3CO)[C@@H](OP(=O)(S)OC[C@H]3O[C@@H](n4ccc(=O)[nH]c4=O)[C@H](O)[C@@H]3OP(=O)(S)OC[C@H]3O[C@@H](n4ccc5c(=O)[nH]c(N)nc54)[C@H](O)[C@@H]3OP(=O)(S)OC[C@H]3O[C@@H](n4ccc(N)nc4=O)[C@H](O)[C@@H]3OP(=O)(S)OC[C@H]3O[C@@H](n4ccc5c(=O)[nH]c(N)nc54)[C@H](O)[C@@H]3OP(=O)(S)OC[C@H]3O[C@@H](n4cnc5c(N)ncnc54)[C@H](O)[C@@H]3OP(=O)(S)OC[C@H]3O[C@@H](n4ccc5c(=O)[nH]c(N)nc54)[C@H](O)[C@@H]3OP(=O)(S)OC[C@H]3O[C@@H](n4ccc(N)nc4=O)[C@H](O)[C@@H]3OP(=O)(S)OC[C@H]3O[C@@H](n4ccc(=O)[nH]c4=O)[C@H](O)[C@@H]3OP(=O)(S)OC[C@H]3O[C@@H](n4ccc(=O)[nH]c4=O)[C@H](O)[C@@H]3OP(=O)(S)OCC(O)COP(=O)(S)O[C@H]3[C@@H](O)[C@H](n4ccc(=O)[nH]c4=O)O[C@@H]3COP(=O)(S)O[C@H]3[C@@H](O)[C@H](n4ccc(=O)[nH]c4=O)O[C@@H]3COP(=O)(S)O[C@H]3[C@@H](O)[C@H](n4ccc(N)nc4=O)O[C@@H]3COP(=O)(S)O[C@H]3[C@@H](O)[C@H](n4ccc5c(=O)[nH]c(N)nc54)O[C@@H]3COP(=O)(S)O[C@H]3[C@@H](O)[C@H](n4cnc5c(N)ncnc54)O[C@@H]3COP(=O)(S)O[C@H]3[C@@H](O)[C@H](n4ccc5c(=O)[nH]c(N)nc54)O[C@@H]3COP(=O)(S)O[C@H]3[C@@H](O)[C@H](n4ccc(N)nc4=O)O[C@@H]3COP(=O)(S)O[C@H]3[C@@H](O)[C@H](n4ccc5c(=O)[nH]c(N)nc54)O[C@@H]3COP(=O)(S)O[C@H]3[C@@H](O)[C@H](n4ccc(=O)[nH]c4=O)O[C@@H]3COP(=O)(S)O[C@H]3[C@@H](O)[C@H](n4ccc(N)nc4=O)O[C@@H]3COP(=O)(S)O[C@H]3[C@@H](O)[C@H](n4cnc5c(N)ncnc54)O[C@@H]3CO)[C@H]2O)c(=O)n1 (stereo not given in full)
- Activity (PBMC [1]): Dose-dependent effect
- Activity (PBMC [2]): Dose-dependent effect
- Activity (PBMC [3]): Dose-dependent effect
- Activity (PBMC [4]): Dose-dependent effect
- Activity (PBMC [5]): Dose-dependent effect
- Activity (PBMC [6]): Dose-dependent effect
- Activity (PBMC [7]): Dose-dependent effect
- Activity (PBMC [8]): Dose-dependent effect
- Activity (PBMC [9]): Dose-dependent effect
- Activity (PBMC [10]): Dose-dependent effect
- Activity (PBMC [11]): 256 pg/mL
- Activity (PBMC [12]): 266 pg/mL
- Activity (PBMC [13]): 4890 pg/mL
- Activity (PBMC [14]): 8980 pg/mL
- Activity (PBMC [15]): 395 pg/mL
- Activity (Homo sapiens [16]): Active
- Activity (Homo sapiens [17]): Active
- Activity (Homo sapiens [18]): Active
- Activity (Homo sapiens [19]): Active
- Activity (Mus musculus): Active

SMILES: Nc1ccn([C@@H]2O[C@H](COP(=O)(S)O[C@H]3[C@@H](O)[C@H](n4cnc5c(N)ncnc54)O[C@@H]3COP(=O)(S)O[C@H]3[C@@H](O)[C@H](n4ccc5c(=O)[nH]c(N)nc54)O[C@@H]3COP(=O)(S)O[C@H]3[C@@H](O)[C@H](n4ccc(=O)[nH]c4=O)O[C@@H]3COP(=O)(S)O[C@H]3[C@@H](O)[C@H](n4ccc5c(=O)[nH]c(N)nc54)O[C@@H]3COP(=O)(S)O[C@H]3[C@@H](O)[C@H](n4cnc5c(N)ncnc54)O[C@@H]3COP(=O)(S)O[C@H]3[C@@H](O)[C@H](n4cnc5c(N)ncnc54)O[C@@H]3CO)[C@@H](OP(=O)(S)OC[C@H]3O[C@@H](n4ccc5c(=O)[nH]c(N)nc54)[C@H](O)[C@@H]3OP(=O)(S)OC[C@H]3O[C@@H](n4ccc(N)nc4=O)[C@H](O)[C@@H]3OP(=O)(S)OC[C@H]3O[C@@H](n4ccc(=O)[nH]c4=O)[C@H](O)[C@@H]3OP(=O)(S)OC[C@H]3O[C@@H](n4ccc(=O)[nH]c4=O)[C@H](O)[C@@H]3OP(=O)(S)OCC(O)COP(=O)(S)O[C@H]3[C@@H](O)[C@H](n4ccc(=O)[nH]c4=O)O[C@@H]3COP(=O)(S)O[C@H]3[C@@H](O)[C@H](n4ccc(=O)[nH]c4=O)O[C@@H]3COP(=O)(S)O[C@H]3[C@@H](O)[C@H](n4ccc(N)nc4=O)O[C@@H]3COP(=O)(S)O[C@H]3[C@@H](O)[C@H](n4ccc5c(=O)[nH]c(N)nc54)O[C@@H]3COP(=O)(S)O[C@H]3[C@@H](O)[C@H](n4ccc(N)nc4=O)O[C@@H]3COP(=O)(S)O[C@H]3[C@@H](O)[C@H](n4cnc5c(N)ncnc54)O[C@@H]3COP(=O)(S)O[C@H]3[C@@H](O)[C@H](n4ccc5c(=O)[nH]c(N)nc54)O[C@@H]3COP(=O)(S)O[C@H]3[C@@H](O)[C@H](n4ccc(=O)[nH]c4=O)O[C@@H]3COP(=O)(S)O[C@H]3[C@@H](O)[C@H](n4ccc5c(=O)[nH]c(N)nc54)O[C@@H]3COP(=O)(S)O[C@H]3[C@@H](O)[C@H](n4cnc5c(N)ncnc54)O[C@@H]3COP(=O)(S)O[C@H]3[C@@H](O)[C@H](n4cnc5c(N)ncnc54)O[C@@H]3CO)[C@H]2O)c(=O)n1 (stereo not given in full)
- Activity (PBMC [1]): Dose-dependent effect
- Activity (PBMC [2]): Dose-dependent effect
- Activity (PBMC [3]): Dose-dependent effect
- Activity (PBMC [4]): Dose-dependent effect
- Activity (PBMC [5]): Dose-dependent effect
- Activity (PBMC [6]): Dose-dependent effect
- Activity (PBMC [7]): Dose-dependent effect
- Activity (PBMC [8]): Dose-dependent effect
- Activity (PBMC [9]): Dose-dependent effect
- Activity (PBMC [10]): Dose-dependent effect
- Activity (PBMC [11]): 57 pg/mL
- Activity (PBMC [12]): 209 pg/mL
- Activity (PBMC [13]): 2540 pg/mL
- Activity (PBMC [14]): 6230 pg/mL
- Activity (PBMC [15]): 629 pg/mL
- Activity (Homo sapiens [16]): Active
- Activity (Homo sapiens [17]): Active
- Activity (Homo sapiens [18]): Active
- Activity (Homo sapiens [19]): Active
- Activity (Mus musculus): Active

SMILES: Nc1ccn([C@@H]2O[C@H](CO[C@H]3[C@@H](O)[C@H](n4cnc5c(N)ncnc54)O[C@@H]3COP(=O)(S)O[C@H]3[C@@H](O)[C@H](n4ccc5c(=O)[nH]c(N)nc54)O[C@@H]3COP(=O)(S)O[C@H]3[C@@H](O)[C@H](n4ccc(=O)[nH]c4=O)O[C@@H]3COP(=O)(S)O[C@H]3[C@@H](O)[C@H](n4cnc5c(N)ncnc54)O[C@@H]3COP(=O)(S)O[C@H]3[C@@H](O)[C@H](n4ccc5c(=O)[nH]c(N)nc54)O[C@@H]3COP(=O)(S)O[C@H]3[C@@H](O)[C@H](n4ccc(=O)[nH]c4=O)O[C@@H]3CO)[C@@H](OP(=O)(S)OC[C@H]3O[C@@H](n4ccc5c(=O)[nH]c(N)nc54)[C@H](O)[C@@H]3OP(=O)(S)OC[C@H]3O[C@@H](n4cnc5c(N)ncnc54)[C@H](O)[C@@H]3OP(=O)(S)OC[C@H]3O[C@@H](n4ccc(=O)[nH]c4=O)[C@H](O)[C@@H]3OP(=O)(S)OC[C@H]3O[C@@H](n4ccc(=O)[nH]c4=O)[C@H](O)[C@@H]3OP(=O)(S)OCC(O)COP(=O)(S)O[C@H]3[C@@H](O)[C@H](n4ccc(=O)[nH]c4=O)O[C@@H]3COP(=O)(S)O[C@H]3[C@@H](O)[C@H](n4ccc(=O)[nH]c4=O)O[C@@H]3COP(=O)(S)O[C@H]3[C@@H](O)[C@H](n4cnc5c(N)ncnc54)O[C@@H]3COP(=O)(S)O[C@H]3[C@@H](O)[C@H](n4ccc5c(=O)[nH]c(N)nc54)O[C@@H]3COP(=O)(S)O[C@H]3[C@@H](O)[C@H](n4ccc(N)nc4=O)O[C@@H]3CO[C@H]3[C@@H](O)[C@H](n4cnc5c(N)ncnc54)O[C@@H]3COP(=O)(S)O[C@H]3[C@@H](O)[C@H](n4ccc5c(=O)[nH]c(N)nc54)O[C@@H]3COP(=O)(S)O[C@H]3[C@@H](O)[C@H](n4ccc(=O)[nH]c4=O)O[C@@H]3COP(=O)(S)O[C@H]3[C@@H](O)[C@H](n4cnc5c(N)ncnc54)O[C@@H]3COP(=O)(S)O[C@H]3[C@@H](O)[C@H](n4ccc5c(=O)[nH]c(N)nc54)O[C@@H]3COP(=O)(S)O[C@H]3[C@@H](O)[C@H](n4ccc(=O)[nH]c4=O)O[C@@H]3CO)[C@H]2O)c(=O)n1 (stereo not given in full)
- Activity (PBMC [11]): 68 pg/mL
- Activity (PBMC [12]): 131 pg/mL
- Activity (PBMC [13]): 5790 pg/mL
- Activity (PBMC [14]): 9960 pg/mL
- Activity (PBMC [15]): 155 pg/mL
- Activity (Homo sapiens [16]): Active
- Activity (Homo sapiens [17]): Active
- Activity (Homo sapiens [18]): Active
- Activity (Homo sapiens [19]): Active
- Activity (Mus musculus): Active
